In brackets after ≈: the same amount, converted by molar mass. Activity calls are given as the source filed them. The rule behind the calls is not given here.
Tests used:
P388 = assay: Cytotoxicity against mouse P388 cells; assay type: functional
[1] = test system: Stenotrophomonas maltophilia; assay: Antibacterial activity against Stenotrophomonas maltophilia ATCC 13637 by broth microdilution assay; assay type: functional, organism-based
In short: (§1)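 Samples reconstituted in a small volume of sterile DMSO and diluted in the appropriate medium immediately before testing by established broth microdilution. MIC taken as the lowest concentration that inhibited all visible growth of the test organism (optically clear wells). Assays were repeated on separate days.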

Micrococcus luteus = assay: Antibacterial activity against Micrococcus luteus Presque Isle 456 by broth microdilution assay; assay type: functional, organism-based; in short: as §1
Staphylococcus aureus = assay: Antibacterial activity against Staphylococcus aureus ATCC 29213 by broth microdilution assay; assay type: functional, organism-based; in short: as §1
Escherichia coli = assay: Antibacterial activity against Escherichia coli ATCC 25922 by broth microdilution assay; assay type: functional, organism-based; in short: as §1
Enterobacter cloacae = assay: Antibacterial activity against Enterobacter cloacae ATCC 13047 by broth microdilution assay; assay type: functional, organism-based; in short: as §1
Enterococcus faecalis = assay: Antibacterial activity against Enterococcus faecalis ATCC 29212 by broth microdilution assay; assay type: functional, organism-based; in short: as §1
Streptococcus pneumoniae = assay: Antibacterial activity against Streptococcus pneumoniae ATCC 6303 by broth microdilution assay; assay type: functional, organism-based; in short: as §1
Neisseria gonorrhoeae = assay: Antibacterial activity against Neisseria gonorrhoeae ATCC 49226 by broth microdilution assay; assay type: functional; in short: as §1
Candida albicans = assay: Antifungal activity against Candida albicans ATCC 90028 by broth microdilution assay; assay type: functional, organism-based; in short: as §1
Cryptococcus neoformans = assay: Antifungal activity against Cryptococcus neoformans ATCC 90112 by broth microdilution assay; assay type: functional, organism-based; in short: as §1

Row | MIC (Neisseria gonorrhoeae) [µg/mL] | SMILES | Activity (P388) | Activity [1] | Activity (Micrococcus luteus) | Activity (Staphylococcus aureus) | Activity (Escherichia coli) | Activity (Enterobacter cloacae) | Activity (Enterococcus faecalis) | Activity (Streptococcus pneumoniae) | Activity (Neisseria gonorrhoeae) | Activity (Candida albicans) | Activity (Cryptococcus neoformans) | EC50 (P388; read-out: ED50 (the source's name)) [µg/mL]
1 |  | C=C1[C@@H](O)[C@@H]2CC(C)(C)CC2=C(CO)C12CC2 | inactive | inactive | inactive | inactive | inactive | inactive | inactive | inactive | inactive | inactive | inactive | 
2 |  | Cc1c(O)c2c(c(C)c1CCO)C[C@@](C)(CO)C2 | inactive | inactive | inactive | inactive | inactive | inactive | inactive | inactive | inactive | inactive | inactive | 
3 |  | Cc1c(O)c2c(c(C)c1CCO)CC(C)(C)C2 | inactive | inactive | inactive | inactive | inactive | inactive | inactive | inactive | inactive | inactive | inactive | 
4 |  | CC(=O)c1cccc2oc(=O)[nH]c12 | inactive | inactive | inactive | inactive | inactive | inactive | inactive | inactive | inactive | inactive | inactive | 
5 |  | Cc1c(O)c2c(c(C)c1CCO)C[C@](C)(CO)C2 | inactive | inactive | inactive | inactive | inactive | inactive | inactive | inactive | inactive | inactive | inactive | 
6 | 32 (≈ 137 µM) | C=C1[C@@H](O)[C@@H]2C[C@](C)(CO)CC2=C(C)C12CC2 [COPRINASTATIN 1] |  | inactive | inactive | inactive | inactive | inactive | inactive | inactive |  | inactive | inactive | 5.3 (≈ 22.6 µM)

Source: ChEMBL document CHEMBL1153741, “Antineoplastic agents. 556. Isolation and structure of Coprinastatin 1 from Coprinus cinereus” (2010)
